Among the data in ChEMBL document CHEMBL1149909, “Aurocitrin and related polyketide metabolites from the wood-decay fungus Hypocrea sp. BCC 14122” (J Nat Prod, 2008) are IC50 values, retold here.

Structures are written as SMILES.

One assay has as its system Plasmodium falciparum. Briefly: Antimalarial activity against multidrug-resistant Plasmodium falciparum K1 by microculture radioisotope technique. It counts as functional, organism-based.
For a further assay, the system named is KB. Briefly: Cytotoxicity against human KB cells by colorimetric method. It counts as functional, cell-based. The procedure, abridged: (§1)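 Colorimetric cytotoxicity read-out on four cell lines: KB (oral human epidermoid carcinoma), BC (human breast cancer), NCI-H187 (human small cell lung cancer) and Vero (African green monkey kidney […]). A reference compound was run alongside.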

The test system of a further assay is Vero. The experiment in a line: Cytotoxicity against african green monkey Vero cells by colorimetric method. The conditions noted are these: Chlorocebus sabaeus. It counts as cell-based. An outline of the steps: as §1
The next assay deals with NCI-H187. Briefly: Cytotoxicity against human NCI-H187 cells by colorimetric method. The format is functional, cell-based. The procedure, abridged:
as §1

Assay [1] can be described thus: Cytotoxicity against human BC cells by colorimetric method. The format is functional, cell-based. The procedure, abridged:
as §1

Usually IC50 stands for the concentration at which inhibition is half-maximal. Take `C[C@H]1[C@@H](O)O[C@@H]2O[C@@]3(C)CC[C@H]4[C@H](C)CC[C@@H]1[C@@]24OO3` [ARTENIMOL]: the IC50 in the assay on Plasmodium falciparum worked out at 4.5 nM.
For `Cc1c2ccncc2c(C)c2c1[nH]c1ccccc12` [ELLIPTECINE], the IC50 is 2200 nM in the assay with KB, 2100 nM in the assay on Vero, 2000 nM in the assay with NCI-H187 and 1200 nM in assay [1].
